The values below come from ChEMBL document CHEMBL1134348, “Novel glucocorticoid antedrugs possessing a 17beta-(gamma-lactone) ring” (J Med Chem, 2001).

The nature of series [1]: (§1) % stability in human plasma after 60 minutes. Type of series: ADME, organism-based. The note with it: plasma, read-out: Stability. In outline:
(§2)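 Pooled heparinized plasma from 4 volunteers was incubated at 37 °C with test compound at a final concentration of 30 ug/mL, with DMSO-only controls. The reaction was stopped with 2 M citric acid at 10 and 60 min, with a zero-time sample. Supernatants were analysed by reversed-phase HPLC at 240 nm against an internal standard, in duplicate, and reported as % compound remaining.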

For series [2], the system named is Rattus norvegicus. Briefly: Inhibition of rat ear edema as percentage change in mean weight (46.46+/-2.86 mg) from control group of 72.25+/-2.24 mg at 100 ug dose. In kind it is functional.
A short description of series [3]: (§3) % stability in human plasma after 10 minutes. The note with it: plasma, read-out: Stability. In kind it is ADME, organism-based. In outline: as §2
The subject of series [4] is Rattus norvegicus. Briefly: Inhibition of rat ear edema as percentage change in mean weight (49.76+/-2.12 mg) from control group of 72.25+/-2.24 mg at 25.00 ug dose. Type of series: functional.
The next series concerns the target T1, Glucocorticoid receptor (Homo sapiens, UniProt P04150).
T1 sequence (P04150 whole entry): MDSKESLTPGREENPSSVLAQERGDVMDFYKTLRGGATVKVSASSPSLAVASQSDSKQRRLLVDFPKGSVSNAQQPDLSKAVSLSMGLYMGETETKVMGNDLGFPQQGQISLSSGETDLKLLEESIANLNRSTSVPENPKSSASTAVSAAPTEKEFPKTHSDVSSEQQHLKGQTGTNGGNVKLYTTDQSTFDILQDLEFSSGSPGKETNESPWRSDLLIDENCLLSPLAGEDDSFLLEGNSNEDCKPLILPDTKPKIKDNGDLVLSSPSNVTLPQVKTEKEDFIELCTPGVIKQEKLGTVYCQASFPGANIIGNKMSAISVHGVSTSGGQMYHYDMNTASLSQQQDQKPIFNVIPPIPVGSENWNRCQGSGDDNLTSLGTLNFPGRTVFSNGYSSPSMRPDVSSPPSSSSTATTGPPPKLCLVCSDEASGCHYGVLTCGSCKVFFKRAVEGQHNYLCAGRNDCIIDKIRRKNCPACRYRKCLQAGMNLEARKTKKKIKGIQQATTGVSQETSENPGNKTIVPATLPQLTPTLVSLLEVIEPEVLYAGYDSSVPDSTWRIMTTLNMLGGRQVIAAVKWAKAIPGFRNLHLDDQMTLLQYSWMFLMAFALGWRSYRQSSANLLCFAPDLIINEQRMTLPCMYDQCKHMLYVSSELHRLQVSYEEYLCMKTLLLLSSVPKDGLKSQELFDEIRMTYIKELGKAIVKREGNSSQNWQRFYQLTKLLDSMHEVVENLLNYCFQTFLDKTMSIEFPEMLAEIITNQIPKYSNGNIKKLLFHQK
Nature of the series: Affinity for human glucocorticoid receptor.

A short description of series [5]: half life in human plasma. Type of series: ADME, organism-based. A digest of the protocol:
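Pooled heparinised plasma from 4 volunteers, stored at −20 °C; compound spiked to final 30 ug/mL at 37 °C. Half-life taken from additional time points in this incubation; reaction stopped with 2 M citric acid, samples frozen overnight and centrifuged. Supernatant analysed by reverse-phase HPLC with UV at 240 nm, internal standard dexamethasone or hydrocortisone; duplicates.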

The subject of series [6] is Rattus norvegicus. Nature of the series: Inhibition of rat ear edema as percentage change in mean weight (54.84 +/- 2.18 mg) from control group of 72.25+/-2.24 mg at 10.00 ug dose. Type of series: functional.
Series [7] is described as follows: % stability in krebs buffer after 60 minutes. Type of series: physicochemical. The note with it: for remaining at 1 h: Krebs buffer, read-out: Stability; for Stability: buffer, 1 h. A digest of the protocol:
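Test compound, at a final concentration of 30 ug/mL, was spiked into Krebs buffer at 37 °C for 60 min, then quenched with 2 M citric acid. Supernatant was analysed by reversed-phase HPLC with UV detection at 240 nm and an internal standard, in duplicate. The read-out was % compound remaining.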

For series [8], the system named is Rattus norvegicus. Nature of the series: Inhibition of rat ear edema as percentage change in mean weight (55.94 +/- 3.31 mg) from control group of 72.25+/-2.24 mg at 6.25 ug dose. Type of series: functional.
In series [9] the test system is Rattus norvegicus. Briefly: Inhibition of rat ear edema as percentage change in mean weight (71.65+/-2.81 mg) from control group of 72.25+/-2.24 mg at a 1.56 ug dose. In kind it is functional.
The species entered for series [10] is Homo sapiens. Described as §1. In kind it is ADME, organism-based. To be noted: 1 h. A digest of the protocol:
as §2

The species named for series [11] is Homo sapiens. The description is as §3. Type of series: ADME, organism-based. To be noted: 10 min. In outline: as §2
Series [12] has as its system Rattus norvegicus. Nature of the series: Inhibition of rat ear edema as percentage change in mean weight (47.21+/-1.28 mg) from control group of 55.67+/-1.22 mg at 25.00 ug dose.
For series [13], the system named is Rattus norvegicus. Briefly: Inhibition of rat ear edema as percentage change in mean weight (43.03+/-1.19 mg) from control group of 55.67+/-1.22 mg at 100.00 ug dose.
In series [14] the test system is Rattus norvegicus. Nature of the series: Inhibition of rat ear edema as percentage change in mean weight (58.02+/-1.46 mg) from control group of 55.67+/-1.22 mg at 1.56 ug dose.
Series [15] has as its system Rattus norvegicus. Nature of the series: Inhibition of rat ear edema as percentage change in mean weight (47.85+/-1.09 mg) from control group of 55.67+/-1.22 mg at 6.25 ug dose.
Series [16] deals with T2, Glucocorticoid receptor (Rattus norvegicus) (UniProt P06536).
T2 sequence (whole entry): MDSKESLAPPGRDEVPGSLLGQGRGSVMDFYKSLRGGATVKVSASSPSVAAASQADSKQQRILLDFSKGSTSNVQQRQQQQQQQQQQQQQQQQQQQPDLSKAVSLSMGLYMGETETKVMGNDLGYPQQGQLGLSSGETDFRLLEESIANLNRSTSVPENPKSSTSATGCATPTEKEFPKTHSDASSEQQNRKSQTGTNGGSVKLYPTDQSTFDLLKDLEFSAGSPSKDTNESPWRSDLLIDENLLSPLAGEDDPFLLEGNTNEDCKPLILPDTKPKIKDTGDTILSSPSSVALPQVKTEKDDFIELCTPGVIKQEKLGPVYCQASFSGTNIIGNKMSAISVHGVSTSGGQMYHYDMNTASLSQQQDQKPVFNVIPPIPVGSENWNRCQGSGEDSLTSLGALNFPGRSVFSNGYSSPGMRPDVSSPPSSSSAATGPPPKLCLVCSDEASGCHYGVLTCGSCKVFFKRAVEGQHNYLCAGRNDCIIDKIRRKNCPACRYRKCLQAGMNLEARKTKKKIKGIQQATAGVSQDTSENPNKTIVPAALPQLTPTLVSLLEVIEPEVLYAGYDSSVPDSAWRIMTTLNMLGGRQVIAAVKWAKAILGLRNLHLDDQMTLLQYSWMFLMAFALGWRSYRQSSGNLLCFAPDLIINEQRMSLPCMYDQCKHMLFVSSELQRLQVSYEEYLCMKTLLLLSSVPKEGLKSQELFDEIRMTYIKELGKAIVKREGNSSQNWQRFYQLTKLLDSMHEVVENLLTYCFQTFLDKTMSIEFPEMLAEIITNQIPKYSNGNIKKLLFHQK
Briefly: Percentage reduction in thymus weight (248.99+/-23.19 mg) at 50 ug dose. Type of series: functional.

As for `CCC[C@@H]1O[C@@H]2CC3C4C[C@H](F)C5=CC(=O)CC[C@]5(C)[C@@]4(F)[C@@H](O)C[C@]3(C)[C@]2(S[C@@H]2CCOC2=O)O1` (stereo partly specified), the remaining at 1 h in [1] worked out at 0%; in series [7] it was 91%. Moreover, the Decrease in the series with Rattus norvegicus [2] was 35.7%; in the series on Rattus norvegicus [4] it was 31.1%; with Rattus norvegicus [6], 24.1%; in the series with Rattus norvegicus [8] it was 22.6%; in the series with Rattus norvegicus [9], 0.83%. In addition, in [3], the remaining at 10 min worked out at 19%. This molecule gave an IC50 against Glucocorticoid receptor of 6.4 nM. The same molecule had a half-life in series [5] of 5 min.

In the case of `CCC[C@@H]1O[C@@H]2CC3C4C[C@H](F)C5=CC(=O)C=C[C@]5(C)[C@@]4(F)[C@@H](O)C[C@]3(C)[C@]2(SC2CCOC2=O)O1` (stereo partly specified), the remaining at 1 h was 0% in series [1] and 77% in series [7]. Moreover, the remaining at 10 min in [3] was determined as 0%.

For `CCC[C@@H]1O[C@@H]2CC3C4C[C@H](F)C5=CC(=O)C=C[C@]5(C)[C@@]4(F)[C@@H](O)C[C@]3(C)[C@]2(S[C@@H]2CCOC2=O)O1` (stereo partly specified), the remaining at 1 h in series [1] was 7%; in [7], 100%. In addition, in series [3], the remaining at 10 min came out at 19%.

With `CC1(C)O[C@@H]2CC3C4C[C@H](F)C5=CC(=O)CC[C@]5(C)[C@@]4(F)[C@@H](O)C[C@]3(C)[C@]2(SC2CCOC2=O)O1` (stereo partly specified), the remaining at 1 h in series [1] was determined as 0%; in [7], 89%. For the same molecule, the remaining at 10 min in series [3] was 20%.

Turning to `CC1(C)O[C@@H]2CC3C4C[C@H](F)C5=CC(=O)C=C[C@]5(C)[C@@]4(F)[C@@H](O)C[C@]3(C)[C@]2(CC2CCOC2=O)O1` (single isomer, unassigned; isomer B), the remaining at 1 h in series [1] came out at 99%; in series [7] it was 100%. For the same molecule, the remaining at 10 min in [3] amounted to 100%.

Take `CCC[C@@H]1O[C@@H]2CC3C4C[C@H](F)C5=CC(=O)CC[C@]5(C)[C@@]4(F)[C@@H](O)C[C@]3(C)[C@]2(SC2COC(=O)C2)O1` (single isomer, unassigned; isomer A): the Stability is on record as 19% in the series listed under Homo sapiens [10], 28% in the series listed under Homo sapiens [11] and 99% in series [7].

On to `CCC[C@@H]1O[C@@H]2CC3C4C[C@H](F)C5=CC(=O)CC[C@]5(C)[C@@]4(F)[C@@H](O)C[C@]3(C)[C@]2(S[C@H]2CCOC2=O)O1` (stereo partly specified), for which the remaining at 1 h in series [1] was 0%; in series [7], 82%. The remaining at 10 min in [3] was 0%.

With `CC1(C)O[C@@H]2CC3C4C[C@H](F)C5=CC(=O)C=C[C@]5(C)[C@@]4(F)[C@@H](O)C[C@]3(C)[C@]2(S[C@@H]2CCOC2=O)O1` (stereo partly specified), the Decrease with Rattus norvegicus [12] worked out at 15.2%; in the series on Rattus norvegicus [13], 22.7%; in the series on Rattus norvegicus [14] it was 0%; with Rattus norvegicus [15], 14%. The remaining at 1 h in series [1] stood at 15%; in [7] it was 90%. Besides, in series [3], the remaining at 10 min was 45%. On Glucocorticoid receptor, the IC50 is 1.4 nM.

As to `CCC[C@@H]1O[C@@H]2CC3C4C[C@H](F)C5=CC(=O)CC[C@]5(C)[C@@]4(F)[C@@H](O)C[C@]3(C)[C@]2(SC2COC(=O)C2)O1` (single isomer, unassigned; isomer B), the Stability turned out to be 0% in the series listed under Homo sapiens [10] and 56% in the series filed under Homo sapiens [11]. Further, the remaining at 1 h in series [7] is 100%.

In [16], `CCCC1O[C@@H]2C[C@H]3[C@@H]4CCC5=CC(=O)C=C[C@]5(C)[C@H]4[C@@H](O)C[C@]3(C)[C@]2(C(=O)CO)O1` (stereo partly specified) had a Reduction of 48%.

Turning to `CC1=C(SC2CCOC2=O)[C@@]2(C)C[C@H](O)[C@@]3(F)C(CCC4=CC(=O)C=C[C@@]43C)C2C1` (single isomer, unassigned; isomer B), the remaining at 1 h came out at 8% in series [1] and 98% in series [7]. The molecule also had a Stability in the series filed under Homo sapiens [11] of 17%.

For the molecule `CC1(C)O[C@@H]2CC3C4C[C@H](F)C5=CC(=O)CC[C@]5(C)[C@@]4(F)[C@@H](O)C[C@]3(C)[C@]2(S[C@@H]2CCOC2=O)O1` (stereo partly specified), the remaining at 1 h is 0% in [1] and 92% in series [7]. The remaining at 10 min in series [3] came to 28%.

In the case of `CCC[C@@H]1O[C@@H]2CC3C4C[C@H](F)C5=CC(=O)CC[C@]5(C)[C@@]4(F)[C@@H](O)C[C@]3(C)[C@]2(SC(CCO)C(=O)O)O1` (stereo partly specified), inhibition against Glucocorticoid receptor was half-maximal at 400 nM (IC50).

Turning to `CC1(C)O[C@@H]2CC3C4C[C@H](F)C5=CC(=O)C=C[C@]5(C)[C@@]4(F)[C@@H](O)C[C@]3(C)[C@]2(SC(CCO)C(=O)O)O1` (stereo partly specified), the IC50 against Glucocorticoid receptor was 289 nM.

`CC1(C)O[C@@H]2CC3C4C[C@H](F)C5=CC(=O)C=C[C@]5(C)[C@@]4(F)[C@@H](O)C[C@]3(C)[C@]2(CC2CCOC2=O)O1` (single isomer, unassigned; isomer A) came in with a Stability in the series listed under Homo sapiens [10] of 100%.

In the case of `CCC[C@@H]1O[C@@H]2CC3C4C[C@H](F)C5=CC(=O)CC[C@]5(C)[C@@]4(F)[C@@H](O)C[C@]3(C)[C@]2(SCC2CCOC2=O)O1` (stereo partly specified), the remaining at 1 h in series [1] and in series [7] was 100% each time. Also, in series [3], the remaining at 10 min was 100%. In series [5], this molecule registered a half-life above 240 min.

Take `CC1=C(SC2CCOC2=O)[C@@]2(C)C[C@H](O)[C@@]3(F)C(CCC4=CC(=O)C=C[C@@]43C)C2C1` (single isomer, unassigned; isomer A): the Stability in the series filed under Homo sapiens [10] is recorded as 13%; in the series filed under Homo sapiens [11], 53%; in series [7], 97%.

The IC50 is the midpoint of a concentration-inhibition curve. Read a high IC50 as lower potency. As a reminder, the half-life is how long it takes for the measured level to halve.
